In the library only some 2.1% were active in any assay of this set; here they are far more common.
CAL PDZ FP-1 – blocks peptide binding to human CAL PDZ domain; Q9HD26; purified CAL PDZ, TMR-peptide fluorescence polarization, 1 h; inhibition, % at 20 µM; 0.02% of 330,000 active; AID 504414;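 active means highest replicate inhibition of at least 40%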;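 further: plate controls were DMSO neutral control wells for no effect and unlabeled competitor peptide control wells for full effect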
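System: purified tagged CAL PDZ domain construct (CerCALP). Schedule: 1 h incubation at room temperature before polarization reading. Medium: 25 mM sodium phosphate pH 7.4, 150 mM NaCl, TCEP, IgG, Thesit. Read-out: percent inhibition from loss of millipolarization. Measured by: FP readout, S and P plane fluorescence. Probe or stimulus: fluorescent TMR peptide probe.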
SR-BI DiI-HDL act – SR-BI HDL lipid transfer activation; AID 504775; activation, % at 12.5 µM; CHO ldlA[mSR-BI] cells, DiI-HDL uptake fluorescence, 3 h; 100 = double the neutral-control signal; 0.096% of 320,000 active;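 active means mean replicate activation of at least 60% and every replicate at or above 60%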;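 further: 0% = median plate neutral-control signal and 100% = twice that signal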
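Material – SR-BI-overexpressing, LDLR-lacking CHO cells · Medium – BSA-supplemented, HEPES-buffered Ham's F12, pH 7.4 · Doses – single concentration · Times – compound with DiI-HDL co-incubation, 3 h at 37 °C · Measured by – bottom-read fluorescence, 550/595 nm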
SR-BI DiI inh – mouse SR-BI HDL lipid transfer inhibition. Q61009. ldlA[mSR-BI] CHO cells, DiI-HDL uptake fluorescence, 3 h. inhibition, % at 12.5 µM. 0.96% of 320,000 active. AID 488896;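 active means mean replicate inhibition of at least 70% and a set share of replicates each scoring 70 or more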;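 further: 0% = median of neutral control wells and 100% = median of positive control wells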
Target sequence (Q61009 whole entry, looked up): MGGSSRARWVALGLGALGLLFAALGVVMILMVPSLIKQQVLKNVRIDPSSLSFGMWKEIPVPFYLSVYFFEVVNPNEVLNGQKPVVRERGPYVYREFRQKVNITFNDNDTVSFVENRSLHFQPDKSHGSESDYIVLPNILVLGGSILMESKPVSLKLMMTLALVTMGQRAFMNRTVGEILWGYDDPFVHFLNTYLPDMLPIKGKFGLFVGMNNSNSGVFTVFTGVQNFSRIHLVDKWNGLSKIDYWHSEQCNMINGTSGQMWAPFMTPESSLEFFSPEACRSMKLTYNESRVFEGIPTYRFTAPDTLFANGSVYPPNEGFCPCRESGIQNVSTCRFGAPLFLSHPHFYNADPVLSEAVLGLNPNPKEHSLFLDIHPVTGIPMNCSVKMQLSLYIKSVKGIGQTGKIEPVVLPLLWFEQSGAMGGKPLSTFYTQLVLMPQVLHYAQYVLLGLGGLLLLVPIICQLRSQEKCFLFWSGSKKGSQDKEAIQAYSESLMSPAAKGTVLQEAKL
CAL PDZ FP-2 – CAL PDZ (human) peptide binding inhibition. purified CAL PDZ, TMR-peptide fluorescence polarization, 1 h. inhibition, % at 24.9 µM. 0.92% of 300,000 active;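 active means mean inhibition of at least 30% with at least half of replicates also reaching 30%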;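 further: 0% = DMSO neutral control and 100% = excess unlabeled competitor peptide PRC23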
miR-122 sensor – miR-122 inhibition in Huh7 cells. Huh7 miR-122 Renilla luciferase sensor, 48 h; neutral wells = 0, positive control = 100. activation (reporter increase), % at 12.5 µM. 0.3% of 340,000 active. AID 602342;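 active means mean replicate activation score at least 90 and every replicate individually at or above 90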;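 further: higher luciferase means less miR-122 activity so hits act as miR-122 inhibitors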
ARNT-TACC3 inh – disruptors of human ARNT/TACC3 interaction; AID 623870; inhibition, % at 9.99 µM; 0.66% of 390,000 active; AlphaScreen His-ARNT PAS-B/GST-TACC3 binding, luminescence; TACC3 fragment carries E629A point mutation; Q9Y6A5;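 active means mean inhibition of replicates at least 50% and at least half of replicates each reaching 50%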;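 further: 0% = complete ARNT plus TACC3 wells and 100% = ARNT alone without TACC3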
Starred values were filed as active, the others as inactive; . = not tested or not shown; [ ] = remark or other dose.

SMILES | CAL PDZ FP-1 | SR-BI DiI-HDL act | SR-BI DiI inh | CAL PDZ FP-2 | miR-122 sensor | ARNT-TACC3 inh
C[C@H](CO)N1C[C@H](C)[C@H](CN(C)S(=O)(=O)c2ccc(Cl)cc2)Oc2ccc(NS(=O)(=O)c3ccc(Cl)cc3)cc2CC1=O | . | . | . | . | 15.9[16.7 µM] | 26.9
C[C@@H]1CN([C@@H](C)CO)C(=O)c2cccc(NS(=O)(=O)c3ccc(F)cc3)c2O[C@@H]1CN(C)C(=O)Nc1ccc2c(c1)OCO2 | . | . | . | . | 3.0[16.7 µM] | -0.7
Cc1cc(N/N=C/c2ccc(O)cc2O)nc(-c2ccccc2O)n1 | 0.3 | -113.7 | 113.8* | -2.9 | . | -6.6
COc1cc(/C=C2/C(=O)N(c3ccc(C(=O)O)cc3)N=C2C)cc(OC)c1O | . | 2.5 | -2.5 | -3.1 | . | 11.9*
CCOCCCNC(=S)N(CCCN(C)C)Cc1cc2cc3c(cc2[nH]c1=O)OCCO3 | -1.7 | 18.0 | -18.0 | 4.9 | 5.1 | 27.1*
O=C(N[C@@H]1CC[C@H](CCn2cc(-c3ccccc3)nn2)O[C@@H]1CO)c1ccccc1F | . | . | . | . | . | 1.5
N#Cc1cccc(-c2ccc3c(c2)[C@@H]2[C@@H](CCN2Cc2ccncc2)[C@@H](CO)N3)c1 | . | . | . | . | 0.8[16.7 µM] | 24.6*
COc1ccc(N(C(=O)c2snc(C(N)=O)c2N)C(C(=O)NCc2ccccc2)c2ccc(O)cc2)cc1 (stereo not drawn) | -0.3 | 10.9 | -10.9 | 51.4* | . | 4.3
Cc1[nH]n(-c2ccccc2)c(=O)c1C(C[N+](=O)[O-])c1ccc(Br)cc1 (stereo not drawn) | . | -0.7 | 0.7 | 0.0 | -3.1 | 48.4*
COc1ccc([Si](C)(C)[C@H]2[C@H](CCO)O[C@@]3(C(=O)N4c5c(cc(OC)cc53)C(C)=CC4(C)C)[C@@H]2C)cc1 | . | . | . | . | . | 41.5
COc1ccc(C(=O)Nc2cccc(/C(C)=N/NC(=O)c3ccc([N+](=O)[O-])c(C)c3)c2)cc1OC | -2.2 | -86.1 | 86.1* | 4.8 | -1.2 | 5.8
CC(C)C#Cc1ccc2c(c1)O[C@@H](CN(C)C(=O)C1CCCCC1)[C@H](C)CN([C@H](C)CO)S2(=O)=O | . | . | . | . | -5.3[16.7 µM] | .
COc1cccc(C(=O)NNC(=O)c2ccccc2)c1 | -0.5 | 14.9 | -14.9 | -2.1 | -5.0 | -17.5
CCOc1ccc(C(=O)CCNC(Cc2cnc[nH]2)C(=O)O)cc1 (stereo not drawn) | -2.5 | -2.8 | 2.8 | -1.6 | . | 60.9*
Cc1cccc(C)c1OCC(=O)Nc1oc(-c2ccccc2)c(-c2ccccc2)c1C#N | -0.2 | -81.6 | 81.6* | -3.9 | -4.3 | -1.0
O=C(CN1CCOCC1)N[C@@H]1CC[C@H](CCNC(=O)Nc2cc(F)ccc2F)O[C@@H]1CO | . | . | . | . | . | -0.2
Cc1ccc(S(=O)(=O)Nc2ccc3c(c2)C(=O)N([C@H](C)CO)C[C@@H](C)[C@@H](CN(C)C(=O)C2CCCCC2)OCCCC[C@H](C)O3)cc1 | . | . | . | . | -3.6[16.7 µM] | -8.2
COc1ccc(/C=N/NC(=O)c2cccc(NC(=O)c3ccccc3Cl)c2)cc1OC | -7.5 | -24.6 | 24.6 | -7.2 | . | -3.0
C[C@@H]1CN([C@H](C)CO)C(=O)c2cc(NC(=O)Cc3ccccc3)ccc2O[C@@H](C)CCCCO[C@H]1CN(C)C(=O)C1CCCCC1 | . | . | . | . | -12.7[16.7 µM] | 0.1
COc1ccccc1NC(=O)Cc1coc2cc(C)ccc12 | -1.1 | -14.1 | 14.1 | -1.8 | -0.4 | -2.7
O=C(N/N=C/c1cccc([N+](=O)[O-])c1)c1ccc(COc2ccccc2-c2ccccc2)cc1 | -0.4 | -74.2 | 74.2* | -4.1 | . | -2.0
COc1cc(OC)c2c(-c3cccc(-c4ccc(O)cc4)c3)cc(=O)oc2c1 | -1.9 | -28.3 | 28.3 | -3.3 | 98.6* | 1.4
COCC#Cc1ccc2c(c1)O[C@H](CN(C)Cc1ccc3c(c1)OCO3)[C@@H](C)CN([C@@H](C)CO)S2(=O)=O | . | . | . | . | 108.7*[16.7 µM] | 14.6
CCOc1ccc(NC(=O)CN(C)C(=O)C2CC(=O)N(c3cccc(SC)c3)C2)cc1OCC (stereo not drawn) | -0.5 | -72.1 | 72.1* | -6.0 | . | 43.0
O=C(C[C@H]1C=C[C@H](NC(=O)C2CC2)[C@@H](CO)O1)NCCCN1CCOCC1 | . | . | . | . | . | -8.1
SMILES | CAL PDZ FP-1 | SR-BI DiI-HDL act | SR-BI DiI inh | CAL PDZ FP-2 | miR-122 sensor | ARNT-TACC3 inh
O=C(C[C@@H]1C[C@H]2c3cc(NS(=O)(=O)c4ccc(F)cc4)ccc3O[C@H]2[C@H](CO)O1)NCc1ccc(-c2ccccc2)cc1 | . | . | . | . | 111.0*[16.7 µM] | 9.2
C[C@H]1CN([C@@H](C)CO)C(=O)c2cc(NC(=O)Cc3cn(C)c4ccccc34)ccc2O[C@@H]1CN(C)Cc1ccncc1 | . | . | . | . | 2.7[16.7 µM] | -1.6
Nc1nc(SCc2ccccc2)c2ncn(Cc3ccccc3)c2n1 | -1.3 | 5.1 | -5.1 | 40.7* | -6.6 | -7.9
COc1ccc(NC(=O)Nc2ccc3c(c2)CC(=O)N([C@H](C)CO)C[C@H](C)[C@H](CN(C)C(=O)Nc2ccc(F)cc2)O3)cc1 | . | . | . | . | 4.7[16.7 µM] | .
COc1ccc(CCNC(=O)C2CCCN(c3nc4ccccc4s3)C2)cc1OC (stereo not drawn) | -3.0 | -79.3 | 79.3* | -6.4 | . | .
Cc1cccc2nc(-c3ccco3)c(Nc3ccccc3)n12 | -0.2 | . | . | -1.2 | 3.3 | -1.7
O=C(COc1ccc(Br)cc1)Nc1ccccc1C(=O)N1CCOCC1 | -0.6 | 30.4 | -30.5 | -4.5 | -4.5 | -5.2
CN(C)c1ccc2c(c1)[C@@H]1C[C@@H](CC(=O)NCc3ccc(Oc4ccccc4)cc3)O[C@@H](CO)[C@@H]1O2 | . | . | . | . | 95.6*[16.7 µM] | 3.8
C[C@H]1CCCCO[C@@H](CN(C)C(=O)Nc2ccc(F)cc2)[C@@H](C)CN([C@@H](C)CO)C(=O)c2cc(NC(=O)c3ccccc3)ccc2O1 | . | . | . | . | -6.0[16.7 µM] | -3.5
Cc1[nH]c2ccccc2c1/C=N/NC(=O)c1cccc([N+](=O)[O-])c1 | -0.3 | -57.7 | 57.7 | 4.9 | -2.3 | .
CCOc1ccccc1-c1nc(-c2ccc(C)nc2OC)no1 | -3.2 | -34.6 | 34.6 | -1.3 | 130.1* | -8.1
O=C1c2cccc3c([N+](=O)[O-])ccc(c23)C(=O)N1Cc1cccnc1 | 0.7 | 16.0 | -16.0 | 37.4* | . | 0.8
COc1ccc(/C=N/NC(=O)c2cccc([N+](=O)[O-])c2)cc1OC | -2.3 | -41.7 | 41.7 | -1.3 | . | 1.9
CO[C@H]1CN(C)C(=O)c2ccc(NC(=O)C3CC3)cc2OC[C@@H](C)N(Cc2ccccc2)C[C@@H]1C | . | . | . | . | -8.0[16.7 µM] | 2.9
CCC(=O)N1C[C@@H](C)[C@H](OC)CN(C)C(=O)c2cc(NC(=O)Nc3cccc(F)c3)ccc2OC[C@@H]1C | . | . | . | . | 6.5[16.7 µM] | -5.1
Cc1noc(C)c1NC(=O)Nc1ccc2c(c1)C(=O)N([C@@H](C)CO)C[C@H](C)[C@H](CN(C)S(=O)(=O)c1ccc(F)cc1)OCCCC[C@@H](C)O2 | . | . | . | . | -8.1[16.7 µM] | -6.3
Cc1nc2ccccc2c2oc(C(=O)Nc3ccc(C(C)C)cc3)cc12 | -0.8 | -45.7 | 45.7 | 2.7 | . | .
CCOc1ccc(Cl)cc1CNCCCSc1ncccn1 | 3.7 | 23.4 | -23.4 | 69.8* | -2.7 | -18.4
O=[N+]([O-])c1c(Nc2ccccc2O)ccc2nonc12 | -0.6 | 18.8 | -18.8 | 36.1* | -3.2 | 1.7

High-throughput results: PubChem, Broad Institute
